Only some compounds are listed: those with a hit (about 2.9% of all), similar ones and a draw of the others.
RanGTP-Imp inh – inhibitors of RanGTP-importin-beta interaction, primary screen, biochemical, FRET, CFP-Ran, YFP-importin-beta, homogeneous; cell-free CFP-Ran/YFP-importin-beta FRET ratio; inhibition, % (no concentration beside the values); 300,000 compounds, 1.1% hits; AID 2216;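 active means more than half of the replicate wells show a fall in the fluorescence ratio signal beyond about 16%, limit read from the data, passing the limit was not always enough; inconclusive means exactly half of the replicate wells pass the set limit; inactive means fewer than half of replicates pass the limit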;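 further: 0% = DMSO wells and 100% = Ran loaded with GDP instead of GTP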
Runt-CBFb FRET – inhibitors of human RUNX1 Runt domain binding to CBFb | Q01196+Q13951 | Cerulean-Runt/Venus-CBFb FRET ratio 530/480, 1 h | inhibition, % at 20 µM | 220,000 compounds, 0.46% hits;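 active means inhibition over about 50% at 20 µM in the single-dose screen, limit read from the data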;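 further: 0% = DMSO wells and 100% = excess unlabeled CBFb competitor control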
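Buffer or medium: Tris pH 7.5 buffer with BSA. Assay system: Cerulean-labeled Runt domain protein. Amount: each fluorescent fusion protein 100 nM. Read-out basis: loss of energy transfer signal. Incubation: 1 h compound exposure, room temperature. Probe or stimulus: Venus-CBFb binding partner, 100 nM. Detection: FRET, excitation 422 nm, emission at 530 and 480 nm.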
Hck-Nef inh – blocks Nef-activated human Hck kinase; P08631; Recombinant Hck-YEEI plus Nef, Z-Lyte FRET kinase assay; inhibition, % at 20 µM; 220,000 compounds, 0.68% hits; AID 463187;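 active means Hck-Nef kinase inhibition above about 50%, limit read from the data; inactive means inhibition below that limit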;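 further: 0% = DMSO with Hck plus Nef and 100% = Hck alone without Nef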
PfM18AAP inh-1 – PfM18AAP enzyme inhibition | recombinant PfM18AAP, H-Glu-NHMec fluorogenic cleavage | inhibition, % at 7.35 µM | 290,000 compounds, 1.2% hits;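 active means inhibition above the campaign mean inhibition over all tested compounds plus 3 SD, cut at about 28% in these data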;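 further: 0% = plate median of test compound wells and 100% = 2 mM ZnCl2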
RBBP9 inhibitor – human RBBP9 hydrolase inhibition. O75884. 220,000 compounds, 0.2% hits. inhibition, % at 7.94 µM. recombinant RBBP9, FP-Rh probe fluorescence polarization;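 active means inhibition above the campaign mean of all tested compounds plus 3 SD, cut at about 14% in these data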;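 further: plate controls were DMSO wells with RBBP9 for no effect and wells lacking RBBP9 protein for full effect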
Target sequence (O75884 whole entry, looked up): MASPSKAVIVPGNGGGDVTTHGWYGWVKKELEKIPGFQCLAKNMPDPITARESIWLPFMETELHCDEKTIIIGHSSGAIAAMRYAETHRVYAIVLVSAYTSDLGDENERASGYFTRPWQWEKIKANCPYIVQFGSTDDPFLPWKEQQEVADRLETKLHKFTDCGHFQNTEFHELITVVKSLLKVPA
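Test system – recombinant human RBBP9 · Input – RBBP9 2.5 µM in dispensing solution, pre-mixing · Medium – Tris buffer pH 8.0, NaCl, Pluronic · Schedule – preincubation 30 min plus labeling 45 min at 25 °C · Measured by – fluorescence polarization · Measure – % inhibition · Controls – DMSO and no-protein wells · Replicates – one well per compound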
Runt-SMMHC FRET – Runt domain-CBFb-SMMHC interaction inhibition | AID 1434 | Cerulean-Runt/Venus-CBFb-SMMHC FRET ratio 530/480, 1 h | Q01196+Q13951 | inhibition, % at 20 µM | 220,000 compounds, 0.74% hits;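 active means mean inhibition across duplicate retests at 20 µM reaching about 50%, limit read from the data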;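 further: 0% = DMSO wells and 100% = wells with excess untagged CBFb-SMMHC; inhibitors lower the FRET ratio by blocking Runt binding to CBFb-SMMHC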
PfM18AAP inh-2 – confirmation of Plasmodium falciparum M18 aspartyl aminopeptidase inhibitors. recombinant PfM18AAP, H-Glu-NHMec fluorogenic cleavage. 2,400 compounds, 28% hits. inhibition, % at 7.35 µM. shares compounds with PfM18AAP inh-1;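 active means mean inhibition over replicate wells above the hit cutoff set for the earlier primary screen, cut at about 29% in these data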;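 further: 0% = median of test compound wells and 100% = 2 mM ZnCl2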
CTSL1 counter – Cathepsin L (human) inhibition, confirmation; inhibition, % at 5.96 µM; 2,400 tested, under 10 active; shares compounds with PfM18AAP inh-1; purified cathepsin L1, Z-Leu-Arg-MCA fluorescence;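 active means average inhibition across replicates above the hit cutoff set in the earlier primary screen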;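 further: 0% = median of test compound wells and 100% = Z-Phe-Ala-diazomethylketone 1 µM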
Target sequence (P07711 whole entry, looked up): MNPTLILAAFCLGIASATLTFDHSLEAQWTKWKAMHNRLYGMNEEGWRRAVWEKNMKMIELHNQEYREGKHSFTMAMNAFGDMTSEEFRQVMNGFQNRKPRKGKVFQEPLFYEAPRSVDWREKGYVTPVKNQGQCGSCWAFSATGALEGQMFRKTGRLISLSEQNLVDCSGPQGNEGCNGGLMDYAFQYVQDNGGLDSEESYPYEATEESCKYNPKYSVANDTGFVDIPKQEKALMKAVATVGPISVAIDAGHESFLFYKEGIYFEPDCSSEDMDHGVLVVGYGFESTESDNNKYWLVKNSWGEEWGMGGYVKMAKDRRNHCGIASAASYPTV
The depositor's hits bear a star; ? = inconclusive; . = not tested or not shown.

SMILES | RanGTP-Imp inh | Runt-CBFb FRET | Hck-Nef inh | PfM18AAP inh-1 | RBBP9 inhibitor | Runt-SMMHC FRET | PfM18AAP inh-2 | CTSL1 counter
Oc1ccc(N2CCN(c3nnnn3-c3ccccc3)CC2)cc1 | -3 | 16 | -3 | 32* | 4 | 9 | -3 | 1
OC(CN1CCN(c2ccccc2Cl)CC1)c1ccccc1 (stereo unspecified) | -3 | . | . | -1 | . | . | . | .
COc1ccc(OCc2cc(C(=O)N3CCOCC3)no2)c(Cl)c1 | 4 | . | . | -17 | . | . | . | .
COc1cc(CNc2ccc(CNc3ncn[nH]3)cc2)ccc1OCC(=O)NC(C)(C)C | 4 | -1 | -53 | 47* | -14 | 4 | -35 | -8
CCOC(=O)c1cc(-c2ccccc2)sc1NC(=O)COC(=O)c1ccc(Cl)c(S(N)(=O)=O)c1 | 2 | 0 | 1 | -6 | 1 | -6 | . | .
CC(C)CC1CC(C)(c2csc(NNC(=O)c3ccccc3)n2)OC1=O (stereo unspecified) | 0 | 16 | 12 | 33* | -10 | 12 | -10 | -1
CC1CCCN(C(=O)c2nn(C)c3c2CSc2ccccc2-3)C1 (stereo unspecified) | 3 | . | . | 42* | . | . | 2 | -1
CC1=C(C(=O)OCc2ccccc2)C(c2ccccc2Br)NC(=O)N1 (stereo unspecified) | 4 | . | . | -6 | . | . | . | .
N#CCC(=O)N/N=C1\CCCCC1C1CCCCC1 (stereo unspecified) | 3 | 2 | 1 | 44* | -3 | -1 | -29 | -6
CON(c1nc(N(C)C)nc(N(C)C)n1)S(=O)(=O)c1ccccc1Cl | -2 | -1 | 0 | -1 | -1 | -3 | . | .
O=C(NC(=S)NNC(=O)c1ccccc1O)c1cccs1 | 3 | . | . | 44* | . | . | 3 | -2
O=C(Nc1ccc(S(=O)(=O)Nc2nccs2)cc1)c1ccc(N2C(=O)c3ccccc3C2=O)cc1 | 2 | -52 | 14 | 8 | -14 | -75 | . | .
CCOC(=O)C1=C(O)/C(=C\c2ccc(O)c(OCC)c2)N=C1C | -5 | 0 | -35 | 40* | -4 | -8 | -41 | 2
COc1ccc(C(=O)NCc2nnc(SCC(=O)Nc3nnc(C)s3)o2)cc1OC | 1 | 11 | 2 | 47* | -1 | -1 | -36 | 1
N#CC1=C(N)NC(SCC(=O)O)=C(C#N)C12CCCC2 | 6 | 1 | 2 | 3 | 7 | -2 | . | .
Cc1cc(C)c2cc(CN(Cc3ccco3)C(=O)NCc3ccccc3)c(=O)[nH]c2c1 | -1 | -2 | -5 | 35* | -21 | 0 | -19 | -2
O=C1NC(=O)/C(=C\c2ccc(N3CCOCC3)o2)N1 | -2 | 17 | 15 | 37* | 9 | 9 | -30 | -6
Cc1ccc(C(CC(=O)N2CCNCC2)c2ccccc2)c(O)c1C (stereo unspecified) | 3 | . | . | 4 | . | . | . | .
Cc1ccc(N2CSC3=C(C#N)C(c4cccs4)CC(=O)N3C2)cc1 (stereo unspecified) | 5 | 19 | 8 | 33* | 2 | 30 | -6 | 6
O=C(COc1ccc([N+](=O)[O-])cc1)Nn1cnnc1 | 2 | 1 | 22 | 41* | -1 | 1 | -19 | -1
COc1ccc(C)cc1N(CC(=O)N1CCCCCC1)S(=O)(=O)c1ccccc1 | -4 | . | . | 3 | . | . | . | .
CC(=O)Nc1ccc(NC(=O)CSc2ccc3nnc(-c4ccccn4)n3n2)cc1 | -1 | . | . | 3 | . | . | . | .
O=C(NCc1ccccc1)c1nnc(CS(=O)(=O)c2ccccc2)o1 | 1 | . | . | -9 | . | . | . | .
CN(C)c1nc(N)c([N+](=O)[O-])c(N2CCCCCC2)n1 | -1 | . | . | -14 | . | . | . | .
COc1cc(C(CC(=O)Nc2cc(C)ccn2)N2Cc3ccccc3C2=O)cc(OC)c1OC (stereo unspecified) | 3 | . | . | -2 | . | . | . | .
SMILES | RanGTP-Imp inh | Runt-CBFb FRET | Hck-Nef inh | PfM18AAP inh-1 | RBBP9 inhibitor | Runt-SMMHC FRET | PfM18AAP inh-2 | CTSL1 counter
Cc1ccc(CNc2ncnc3cc(Cl)ccc23)o1 | 4 | 2 | -14 | 6 | -4 | -3 | . | .
COc1cc(NC(=O)NNC(=O)c2cc3occc3n2C)cc(OC)c1OC | -2 | . | . | 60* | . | . | 30* | -1
COc1ccccc1CNC(=O)COC(=O)C1CCN(c2ccc(C(F)(F)F)cn2)CC1 | 3 | . | . | . | . | . | . | .
COc1ccc(NC(C)=[N+](C)CCNS(=O)(=O)c2ccc(Cl)cc2)cc1 | -4 | . | . | 1 | . | . | . | .
COCCN1C=C(C(=O)OC)C(c2ccc(OC)c(OC)c2)C(C(=O)OC)=C1 | 6 | 12 | 23 | 5 | -3 | 39 | . | .
O=C(NCC1COCCO1)c1cc(COc2c(F)cccc2F)on1 (stereo unspecified) | 2 | . | . | 18 | . | . | . | .
O=C(NNc1nc2c(F)cccc2s1)C1=COCCO1 | -1 | 3 | -4 | 44* | -8 | 4 | 11 | -1
Cc1nc(N2C(=O)C(=O)/C(=C(/O)c3ccccc3)C2c2ccco2)sc1C (stereo unspecified) | 0 | 3 | 3 | 38* | -4 | -49 | -29 | 2
COc1ccccc1C(=O)COC(=O)/C(=C/c1ccccc1)NC(C)=O | -1 | . | . | . | . | . | . | .
CC(=O)Nc1ccc(NC(=O)CSc2nc3nc(-c4cccs4)cc(C(F)(F)F)c3c(=O)[nH]2)cc1 | -6 | 5 | 27 | 0 | 5 | -1 | . | .
CCCNc1c(N)c(=O)oc2ccccc12 | 3 | 2 | -1 | 49* | -2 | 0 | -3 | -6
Cc1cc(NC(=O)CSc2nc(=O)n(CCCN(C)C)c3c2CCCC3)no1 | -1 | . | . | . | . | . | . | .
S=c1nc(C23CC4CC(CC(C4)C2)C3)[nH][nH]1 | -3 | 36 | -40 | 36* | -7 | 8 | 17 | 3
COc1ccc(Cc2nnc(SCC(=O)Nc3ccc(N4CCOCC4)cc3)n2C)cc1 | 6 | . | . | 9 | . | . | . | .
Clc1ccc(-n2cccc2/C=N/n2cnnc2)cc1 | 3 | 1 | 0 | 41* | -7 | -1 | -22 | -6
Oc1ccccc1N=Cc1ccc[nH]1 | 2 | 3 | 4 | 35* | 2 | -5 | 17 | -1
Cc1cc(C)c2c(=O)n(CC(=O)N3CCC(Cc4ccccc4)CC3)sc2n1 | -4 | -15 | -11 | 56* | -2 | 50* | 22 | 1
COc1cccc(C(=O)NC(=S)Nn2cnnc2)c1OC | 0 | 2 | -1 | 73* | 1 | -1 | 60* | -9

Screens as filed in PubChem BioAssay.
